# Reference: ChEMBL document CHEMBL3352189 (J Med Chem, 2014)
# The source made the active and inactive calls. The rule behind the calls is not given here.
# Key:
# [1] = test system: Venezuelan equine encephalitis virus; assay: Antiviral activity against Venezuelan equine encephalitis virus TC83 infected in C3H/HeN mouse assessed as mouse survival at […], ip BID for 4 days dosed 4 hrs before viral infection (reference value: 14%); assay type: functional; conditions: route intraperitoneal
# Mus musculus [2] = assay: Toxicity in Venezuelan equine encephalitis virus TC83 infected C3H/HeN mouse assessed as body weight loss at 5 mg/kg/day, ip BID for 4 days; assay type: organism-based; set-up: route intraperitoneal; conditions: in vivo, 96 h
# Mus musculus [3] = assay: Toxicity in Venezuelan equine encephalitis virus TC83 infected C3H/HeN mouse assessed as induction of lethargy at 40 mg/kg/day, ip BID for 4 days; assay type: organism-based; set-up: route intraperitoneal; conditions: in vivo, 96 h
# Mus musculus [4] = assay: Toxicity in Venezuelan equine encephalitis virus TC83 infected C3H/HeN mouse assessed as induction of hunched posture at 40 mg/kg/day, ip BID for 4 days; assay type: organism-based; set-up: route intraperitoneal; conditions: in vivo, 96 h
# [5] = biological target: Adenosine receptor A3 (Homo sapiens) (UniProt P0DMS8); assay: Displacement of [125I]AB-MECA from human adenosine A3 receptor at 10 uM
# [6] = biological target: Alpha-1D adrenergic receptor (Homo sapiens) (UniProt P25100); assay: Displacement of [3H]prazosin from human adrenergic alpha1D receptor at 10 uM
# [7] = biological target: B1 bradykinin receptor (Homo sapiens) (UniProt P46663); assay: Displacement of [3H](Des-Arg10)-Kallidin from human bradykinin B1 receptor at 10 uM
# [8] = biological target: B2 bradykinin receptor (Homo sapiens) (UniProt P30411); assay: Displacement of [3H]bradykinin from human bradykinin B2 receptor at 10 uM
# [9] = biological target: L-type calcium channel, dihydropyridine site (Rattus norvegicus, UniProt P22002+P27732+Q02485); assay: Displacement of [3H]nitrendipine from rat calcium channel L-Type dihydropyridine site at 10 uM; assay type: protein assay; conditions: probe [3H]nitrendipine
# [10] = biological target: D(1A) dopamine receptor (Homo sapiens) (UniProt P21728); assay: Displacement of [3H]SCH-23390 from human dopamine D1 receptor at 10 uM
# [11] = biological target: D(3) dopamine receptor (Homo sapiens) (UniProt P35462); assay: Displacement of [3H]spiperone from human dopamine D3 receptor at 10 uM
# [12] = biological target: Endothelin receptor type B (Homo sapiens) (UniProt P24530); assay: Displacement of [125I]endothelin-1 from human ETB receptor at 10 uM
# [13] = biological target: GABA-A receptor; anion channel (Homo sapiens) (UniProt P14867+P47870+P18507+P28472+P48169+Q99928+Q9UN88+P34903+O00591+O14764+Q8N1C3+P18505+P78334+P47869+P31644+Q16445); assay: Displacement of ABC from rat GABAA receptor central muscimol site at 10 uM; assay type: protein-complex assay; conditions: target entry is the homologue from another species
# [14] = biological target: Melatonin-related receptor (Homo sapiens) (UniProt Q13585); assay: Displacement of [125I]2-Iodomelatonin from human MT1 receptor at 10 uM
# [15] = biological target: Muscarinic acetylcholine receptor M2 (Homo sapiens) (UniProt P08172); assay: Displacement of [3H]N-Methylscopolamine from human muscarinic M2 receptor at 10 uM
# [16] = biological target: Neuropeptide Y receptor type 2 (Homo sapiens) (UniProt P49146); assay: Displacement of [125I]Peptide YY from human neuropeptide Y Y2 receptor at 10 uM
# [17] = biological target: Neuronal acetylcholine receptor (Rattus norvegicus) (UniProt P04757+P09483+P12389+P12390+P12392+P43144+Q9JLB5+P12391+P43143+P20420+Q05941); assay: Displacement of [125I]epibatidine from human nAchR at 10 uM; assay type: protein-complex assay
# [18] = biological target: Acetylcholine receptor subunit alpha (Homo sapiens) (UniProt P02708); assay: Displacement of [125I]alpha-Bungarotoxin from human nAchR alpha1 bungarotoxin binding site at 10 uM
# Oryctolagus cuniculus = species: Oryctolagus cuniculus; assay: Displacement of [3H]alpha,beta-methylene-ATP from rabbit P2X channel at 10 uM
# Rattus norvegicus [19] = species: Rattus norvegicus; assay: Displacement of [35S]ATP-alphaS from rat P2Y channel at 10 uM
# Rattus norvegicus [20] = species: Rattus norvegicus; assay: Displacement of [3H]rolipram from rat Rolipram binding site at 10 uM
# [21] = biological target: 5-hydroxytryptamine receptor 2B (Homo sapiens) (UniProt P41595); assay: Displacement of [3H]lysergic acid diethylamide from human 5HT2B receptor at 10 uM
# [22] = biological target: 5-hydroxytryptamine receptor 3A (Homo sapiens) (UniProt P46098); assay: Displacement of [3H]GR-65630 from human 5HT3 receptor at 10 uM
# [23] = Plasma concentration in C57BL/6 mouse at 1 mg/kg, ip administered as single dose measured after 20 mins by LC/MS analysis based RACE assay; assay type: ADME, organism-based; set-up: dose 1 mg/kg, route intraperitoneal
# Outline: (§1)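 Single intraperitoneal dose of 1, 5 or 10 mg/kg given to C57BL/6 mice, 3 mice per dose and time point, with a vehicle-control cohort. Plasma was sampled at 20 and 120 min post-dose and drug level measured by LC/MS. Each time point averaged two injections (<20% difference); values are means ± standard deviation in μM.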
# [24] = Cytotoxicity against african green monkey Vero 76 cells after 3 days by Celltiter-Glo reagent based assay; assay type: cell-based; conditions: chlorocebus sabaeus, vero 76, 72 h
# Outline: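 Vero 76 cells were seeded overnight at 12 000/well and given an 8-point 2-fold compound series (20 mM DMSO stock) in EMEM/10% FBS with no virus. Viability was read by CellTiter-Glo after 3 days relative to untreated cells. Run in duplicate; CC50 from a four-parameter logistic or sigmoidal fit.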
# [25] = test system: Venezuelan equine encephalitis virus; assay: Antiviral activity against Venezuelan equine encephalitis virus TrD infected in Vero 76 cells assessed as reduction in viral titer at 5 uM by crystal violet staining based microplaque assay relative to untreated control; assay type: functional, organism-based
# [26] = test system: Venezuelan equine encephalitis virus; assay: Antiviral activity against Venezuelan equine encephalitis virus TC83 infected in Vero 76 cells assessed as reduction in viral titer by crystal violet staining based microplaque assay relative to untreated control; assay type: functional, organism-based; conditions: TC83, Vero 76
# Plasma = assay: Stability in mouse plasma assessed as parent compound remaining after 3 hrs; assay type: ADME, cell-free
# CYP2C19 = CYP2C19 (Homo sapiens, UniProt P33261); assay: Inhibition of human CYP2C19 at 10 uM; assay type: ADME
# [27] = Plasma concentration in C57BL/6 mouse at 1 mg/kg, ip administered as single dose measured after 120 mins by LC/MS analysis based RACE assay; assay type: ADME, organism-based; set-up: dose 1 mg/kg, route intraperitoneal; outline: as §1
# [28] = Plasma concentration in C57BL/6 mouse at 10 mg/kg, ip administered as single dose measured after 20 mins by LC/MS analysis based RACE assay; assay type: ADME, organism-based; set-up: dose 10 mg/kg, route intraperitoneal; outline: as §1
# [29] = Plasma concentration in C57BL/6 mouse at 10 mg/kg, ip administered as single dose measured after 120 mins by LC/MS analysis based RACE assay; assay type: ADME, organism-based; set-up: dose 10 mg/kg, route intraperitoneal; outline: as §1
# Acetylcholine receptor subunit alpha (Homo sapiens), sequence (P02708 whole entry): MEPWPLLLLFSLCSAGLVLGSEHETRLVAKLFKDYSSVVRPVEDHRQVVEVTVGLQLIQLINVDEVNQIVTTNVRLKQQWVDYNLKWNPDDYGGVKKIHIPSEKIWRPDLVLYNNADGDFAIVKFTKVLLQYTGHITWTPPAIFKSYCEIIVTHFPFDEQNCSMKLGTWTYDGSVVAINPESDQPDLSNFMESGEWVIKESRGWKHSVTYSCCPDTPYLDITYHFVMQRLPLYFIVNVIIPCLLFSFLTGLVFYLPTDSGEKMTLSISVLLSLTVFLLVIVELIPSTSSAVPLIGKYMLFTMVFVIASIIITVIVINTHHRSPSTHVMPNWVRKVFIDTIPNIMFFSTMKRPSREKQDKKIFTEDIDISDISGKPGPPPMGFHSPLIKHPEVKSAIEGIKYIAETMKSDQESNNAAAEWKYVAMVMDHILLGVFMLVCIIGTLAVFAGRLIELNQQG
# Adenosine receptor A3 (Homo sapiens), sequence (P0DMS8 whole entry): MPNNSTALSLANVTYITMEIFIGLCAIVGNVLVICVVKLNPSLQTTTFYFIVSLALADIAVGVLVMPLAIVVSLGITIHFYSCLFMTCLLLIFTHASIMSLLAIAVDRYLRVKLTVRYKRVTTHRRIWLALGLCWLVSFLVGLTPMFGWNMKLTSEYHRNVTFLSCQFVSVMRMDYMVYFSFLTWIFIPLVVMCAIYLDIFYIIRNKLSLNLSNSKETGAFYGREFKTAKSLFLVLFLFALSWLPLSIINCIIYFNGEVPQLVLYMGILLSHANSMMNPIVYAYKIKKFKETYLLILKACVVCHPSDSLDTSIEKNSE
# Melatonin-related receptor (Homo sapiens), sequence (Q13585 whole entry): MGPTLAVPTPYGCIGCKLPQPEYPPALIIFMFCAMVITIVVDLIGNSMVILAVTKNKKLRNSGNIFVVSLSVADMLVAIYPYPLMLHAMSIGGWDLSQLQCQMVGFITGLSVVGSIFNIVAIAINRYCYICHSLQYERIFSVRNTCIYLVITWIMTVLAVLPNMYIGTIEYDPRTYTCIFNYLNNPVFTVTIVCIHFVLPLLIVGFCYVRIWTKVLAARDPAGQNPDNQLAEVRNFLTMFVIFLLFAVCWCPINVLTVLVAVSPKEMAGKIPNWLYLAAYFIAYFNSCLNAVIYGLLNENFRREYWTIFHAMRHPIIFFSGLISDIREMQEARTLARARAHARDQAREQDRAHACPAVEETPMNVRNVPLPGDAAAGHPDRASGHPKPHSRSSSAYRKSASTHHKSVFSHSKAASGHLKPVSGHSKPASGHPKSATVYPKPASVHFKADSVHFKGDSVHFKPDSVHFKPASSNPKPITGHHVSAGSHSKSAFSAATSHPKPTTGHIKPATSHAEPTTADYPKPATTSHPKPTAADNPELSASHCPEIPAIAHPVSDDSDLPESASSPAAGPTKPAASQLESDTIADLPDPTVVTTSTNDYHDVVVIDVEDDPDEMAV
# 5-hydroxytryptamine receptor 3A (Homo sapiens), sequence (P46098 whole entry): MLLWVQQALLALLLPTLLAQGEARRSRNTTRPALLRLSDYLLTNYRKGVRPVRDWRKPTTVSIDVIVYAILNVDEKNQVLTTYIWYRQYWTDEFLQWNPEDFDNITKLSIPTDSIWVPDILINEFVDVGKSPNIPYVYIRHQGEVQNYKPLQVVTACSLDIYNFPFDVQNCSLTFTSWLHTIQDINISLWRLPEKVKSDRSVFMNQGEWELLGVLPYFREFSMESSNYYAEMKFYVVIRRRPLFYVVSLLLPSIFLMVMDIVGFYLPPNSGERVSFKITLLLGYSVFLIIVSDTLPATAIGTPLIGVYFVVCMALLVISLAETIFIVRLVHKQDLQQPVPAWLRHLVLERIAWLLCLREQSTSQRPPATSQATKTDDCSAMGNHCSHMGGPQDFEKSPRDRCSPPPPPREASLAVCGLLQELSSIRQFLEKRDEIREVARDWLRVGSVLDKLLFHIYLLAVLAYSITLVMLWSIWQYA
# B1 bradykinin receptor (Homo sapiens), sequence (P46663 whole entry): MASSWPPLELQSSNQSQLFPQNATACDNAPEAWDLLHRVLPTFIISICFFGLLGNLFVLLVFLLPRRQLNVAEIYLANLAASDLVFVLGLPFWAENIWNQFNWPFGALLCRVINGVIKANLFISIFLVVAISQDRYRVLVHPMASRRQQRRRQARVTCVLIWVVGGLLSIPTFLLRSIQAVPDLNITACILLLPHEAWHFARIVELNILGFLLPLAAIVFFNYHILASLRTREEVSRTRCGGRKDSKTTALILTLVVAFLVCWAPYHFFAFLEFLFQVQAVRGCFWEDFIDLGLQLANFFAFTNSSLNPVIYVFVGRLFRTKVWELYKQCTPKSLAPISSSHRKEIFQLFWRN
# Endothelin receptor type B (Homo sapiens), sequence (P24530 whole entry): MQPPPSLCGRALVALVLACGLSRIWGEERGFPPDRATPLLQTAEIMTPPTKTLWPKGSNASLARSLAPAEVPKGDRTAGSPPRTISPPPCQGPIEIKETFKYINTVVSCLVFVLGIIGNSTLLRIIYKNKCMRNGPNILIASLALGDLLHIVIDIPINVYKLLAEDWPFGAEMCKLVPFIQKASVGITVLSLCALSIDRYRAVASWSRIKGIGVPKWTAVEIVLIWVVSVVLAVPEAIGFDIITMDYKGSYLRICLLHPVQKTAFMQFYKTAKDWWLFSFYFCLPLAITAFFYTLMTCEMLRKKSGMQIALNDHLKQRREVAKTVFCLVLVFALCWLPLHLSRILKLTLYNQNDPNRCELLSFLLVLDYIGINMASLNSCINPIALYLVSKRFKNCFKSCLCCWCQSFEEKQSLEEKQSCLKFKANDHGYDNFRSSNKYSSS
# Neuropeptide Y receptor type 2 (Homo sapiens), sequence (P49146 whole entry): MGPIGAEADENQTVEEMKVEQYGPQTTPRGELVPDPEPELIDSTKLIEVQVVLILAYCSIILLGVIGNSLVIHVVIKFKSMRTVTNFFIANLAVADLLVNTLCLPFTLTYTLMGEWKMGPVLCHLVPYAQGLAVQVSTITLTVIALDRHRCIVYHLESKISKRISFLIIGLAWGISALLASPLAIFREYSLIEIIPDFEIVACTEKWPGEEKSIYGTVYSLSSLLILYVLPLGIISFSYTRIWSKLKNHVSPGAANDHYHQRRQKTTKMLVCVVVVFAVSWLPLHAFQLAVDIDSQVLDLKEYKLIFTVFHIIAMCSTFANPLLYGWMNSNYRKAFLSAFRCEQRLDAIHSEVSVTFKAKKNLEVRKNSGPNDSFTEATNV
# CYP2C19, sequence (P33261 whole entry): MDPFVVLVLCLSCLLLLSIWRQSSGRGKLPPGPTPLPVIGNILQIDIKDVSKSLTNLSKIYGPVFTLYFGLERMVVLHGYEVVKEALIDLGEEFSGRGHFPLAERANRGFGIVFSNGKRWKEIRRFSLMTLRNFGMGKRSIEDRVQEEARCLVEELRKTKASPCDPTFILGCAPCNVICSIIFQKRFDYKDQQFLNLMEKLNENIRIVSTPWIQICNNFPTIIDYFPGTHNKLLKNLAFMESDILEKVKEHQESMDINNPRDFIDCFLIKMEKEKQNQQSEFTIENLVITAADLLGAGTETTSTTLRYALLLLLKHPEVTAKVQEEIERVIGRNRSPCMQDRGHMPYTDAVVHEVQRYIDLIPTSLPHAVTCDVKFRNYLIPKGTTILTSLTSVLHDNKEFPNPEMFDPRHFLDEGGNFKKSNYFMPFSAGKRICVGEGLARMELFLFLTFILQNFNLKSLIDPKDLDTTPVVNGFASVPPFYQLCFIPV
# D(1A) dopamine receptor (Homo sapiens), sequence (P21728 whole entry): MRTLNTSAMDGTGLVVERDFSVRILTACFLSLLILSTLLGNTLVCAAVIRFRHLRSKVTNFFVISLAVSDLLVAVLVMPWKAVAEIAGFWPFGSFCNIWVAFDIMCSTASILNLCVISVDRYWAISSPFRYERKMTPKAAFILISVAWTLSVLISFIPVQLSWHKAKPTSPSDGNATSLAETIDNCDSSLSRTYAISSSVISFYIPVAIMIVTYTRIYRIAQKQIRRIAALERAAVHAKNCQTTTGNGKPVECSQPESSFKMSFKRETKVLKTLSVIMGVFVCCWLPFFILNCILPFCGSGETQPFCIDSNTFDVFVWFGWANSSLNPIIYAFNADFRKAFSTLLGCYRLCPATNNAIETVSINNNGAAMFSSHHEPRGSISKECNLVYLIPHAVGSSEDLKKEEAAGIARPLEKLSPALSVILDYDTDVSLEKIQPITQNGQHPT
# B2 bradykinin receptor (Homo sapiens), sequence (P30411 whole entry): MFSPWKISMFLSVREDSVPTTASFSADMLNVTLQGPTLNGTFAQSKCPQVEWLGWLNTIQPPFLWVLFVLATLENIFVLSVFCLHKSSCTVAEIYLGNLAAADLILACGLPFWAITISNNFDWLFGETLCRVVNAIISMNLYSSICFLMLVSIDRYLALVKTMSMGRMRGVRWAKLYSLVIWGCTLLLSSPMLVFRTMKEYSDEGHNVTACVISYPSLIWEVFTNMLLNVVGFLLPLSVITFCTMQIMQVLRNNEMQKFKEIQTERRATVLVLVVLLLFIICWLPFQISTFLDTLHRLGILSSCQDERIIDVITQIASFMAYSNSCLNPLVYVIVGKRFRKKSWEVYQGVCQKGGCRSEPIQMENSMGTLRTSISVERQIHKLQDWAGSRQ
# Alpha-1D adrenergic receptor (Homo sapiens), sequence (P25100 whole entry): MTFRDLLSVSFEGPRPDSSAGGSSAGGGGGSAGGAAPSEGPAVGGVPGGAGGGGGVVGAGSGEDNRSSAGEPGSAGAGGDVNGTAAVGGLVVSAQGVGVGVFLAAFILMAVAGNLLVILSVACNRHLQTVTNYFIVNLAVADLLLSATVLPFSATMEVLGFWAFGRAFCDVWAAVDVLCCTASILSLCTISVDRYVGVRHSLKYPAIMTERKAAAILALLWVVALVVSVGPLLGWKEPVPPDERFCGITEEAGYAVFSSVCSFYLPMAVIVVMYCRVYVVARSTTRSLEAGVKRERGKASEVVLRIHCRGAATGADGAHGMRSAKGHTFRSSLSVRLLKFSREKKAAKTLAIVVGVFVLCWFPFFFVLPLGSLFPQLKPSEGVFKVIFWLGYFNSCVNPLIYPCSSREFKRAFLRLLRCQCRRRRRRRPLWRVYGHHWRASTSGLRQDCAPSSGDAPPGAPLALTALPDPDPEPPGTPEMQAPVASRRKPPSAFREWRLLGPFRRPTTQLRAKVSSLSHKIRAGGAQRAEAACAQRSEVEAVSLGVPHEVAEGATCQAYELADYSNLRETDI
structure (smiles),measurement,setting,value
CN1CCN(C)/C(=N/c2ccc([N+](=O)[O-])cc2C(=O)Nc2ccccc2)C1,survival at […],[1],127%
same,Activity,Mus musculus [2],Non-toxic
same,Activity,Mus musculus [3],Non-toxic
same,Activity,Mus musculus [4],Non-toxic
same,inhibition,[5],26.7%
same,inhibition,[6],-7.82%
same,inhibition,[7],9.23%
same,inhibition,[8],3.4%
same,inhibition at 10 µM,[9],4.51%
same,inhibition,[10],2.65%
same,inhibition,[11],-1.53%
same,inhibition,[12],8.32%
same,inhibition,[13],0.52%
same,inhibition,[14],18%
same,inhibition,[15],2.1%
same,inhibition,[16],-6.1%
same,inhibition,[17],10.8%
same,inhibition,[18],0.62%
same,inhibition,Oryctolagus cuniculus,14.2%
same,inhibition,Rattus norvegicus [19],6.41%
same,inhibition,Rattus norvegicus [20],34.9%
same,inhibition,[21],10%
same,inhibition,[22],1.64%
same,concentration at 20 min,[23],200 nM
same,CC50,[24],> 50000 nM
same,inhibition,[25],Active
same,EC50,[26],170 nM
same,Stability,Plasma,65.4%
same,inhibition at 10 µM,CYP2C19,17%
same,concentration at 2 h,[27],23 nM
same,concentration at 20 min,[28],2680 nM
same,concentration at 2 h,[29],490 nM
